Measurements reported in ChEMBL document CHEMBL3576826, “New Monocyclic, Bicyclic, and Tricyclic Ethynylcyanodienones as Activators of the Keap1/Nrf2/ARE Pathway and Inhibitors of Inducible Nitric Oxide Synthase” (J Med Chem, 2015).

What was measured:
[1] = target: T1, Nitric oxide synthase, inducible (Mus musculus, UniProt P29477); assay: Inhibition of iNOS in LPS-stimulated mouse RAW264.7 cells assessed as inhibition of nitric oxide production after 48 hrs by Griess assay; format: cell-based
T1 sequence (P29477 whole entry): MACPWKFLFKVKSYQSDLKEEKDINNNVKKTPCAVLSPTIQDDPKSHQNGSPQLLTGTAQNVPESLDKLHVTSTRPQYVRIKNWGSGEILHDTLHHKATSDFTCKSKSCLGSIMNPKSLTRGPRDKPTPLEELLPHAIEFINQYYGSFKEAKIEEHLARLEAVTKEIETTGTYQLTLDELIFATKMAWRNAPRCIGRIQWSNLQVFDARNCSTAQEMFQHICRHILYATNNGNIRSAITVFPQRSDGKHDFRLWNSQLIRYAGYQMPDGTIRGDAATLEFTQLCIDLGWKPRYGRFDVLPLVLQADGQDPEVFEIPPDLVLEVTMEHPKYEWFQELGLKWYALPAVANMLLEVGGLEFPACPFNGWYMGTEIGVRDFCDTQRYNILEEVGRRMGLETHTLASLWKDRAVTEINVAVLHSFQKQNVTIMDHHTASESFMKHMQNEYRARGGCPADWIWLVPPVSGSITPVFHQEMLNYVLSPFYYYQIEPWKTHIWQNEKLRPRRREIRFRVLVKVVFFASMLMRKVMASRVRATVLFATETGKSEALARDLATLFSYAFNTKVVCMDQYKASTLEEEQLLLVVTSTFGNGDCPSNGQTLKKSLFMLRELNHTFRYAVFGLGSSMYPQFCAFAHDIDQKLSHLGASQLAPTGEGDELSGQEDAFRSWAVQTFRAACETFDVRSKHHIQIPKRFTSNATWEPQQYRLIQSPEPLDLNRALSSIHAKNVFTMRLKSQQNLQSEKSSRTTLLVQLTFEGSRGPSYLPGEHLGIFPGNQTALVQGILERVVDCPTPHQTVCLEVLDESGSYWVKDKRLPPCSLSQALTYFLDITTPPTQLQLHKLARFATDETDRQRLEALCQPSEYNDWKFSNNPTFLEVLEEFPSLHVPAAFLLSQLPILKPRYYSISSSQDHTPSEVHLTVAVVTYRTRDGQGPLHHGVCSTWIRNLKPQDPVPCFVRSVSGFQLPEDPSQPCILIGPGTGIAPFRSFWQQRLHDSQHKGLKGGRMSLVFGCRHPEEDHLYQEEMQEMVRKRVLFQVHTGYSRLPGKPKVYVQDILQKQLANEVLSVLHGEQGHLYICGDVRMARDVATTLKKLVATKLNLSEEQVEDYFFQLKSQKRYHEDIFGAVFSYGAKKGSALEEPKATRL

[2] = target: Kelch-like ECH-associated protein 1/Nuclear factor erythroid 2-related factor 2 (Mus musculus) (UniProt Q60795+Q9Z2X8); assay: Activation of Keap1/Nrf2/ARE pathway in mouse Hepa-1c1c7 cells assessed as double induction of NQO1 specific activity after 48 hrs by bicinchoninic acid assay; format: cell-based
Method in brief: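 Hepa1c1c7 cells, 10000 per well, grown 24 h, then exposed to increasing concentrations for 48 h. Lysed; protein by BCA assay; NQO1 specific activity measured. CD = concentration doubling NQO1 specific activity, used as inducer potency. Eight replicate wells per concentration; SD 5–10%.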

Sequence of Kelch-like ECH-associated protein 1/Nuclear factor erythroid 2-related factor 2 (Mus musculus) (Q60795 whole entry, looked up): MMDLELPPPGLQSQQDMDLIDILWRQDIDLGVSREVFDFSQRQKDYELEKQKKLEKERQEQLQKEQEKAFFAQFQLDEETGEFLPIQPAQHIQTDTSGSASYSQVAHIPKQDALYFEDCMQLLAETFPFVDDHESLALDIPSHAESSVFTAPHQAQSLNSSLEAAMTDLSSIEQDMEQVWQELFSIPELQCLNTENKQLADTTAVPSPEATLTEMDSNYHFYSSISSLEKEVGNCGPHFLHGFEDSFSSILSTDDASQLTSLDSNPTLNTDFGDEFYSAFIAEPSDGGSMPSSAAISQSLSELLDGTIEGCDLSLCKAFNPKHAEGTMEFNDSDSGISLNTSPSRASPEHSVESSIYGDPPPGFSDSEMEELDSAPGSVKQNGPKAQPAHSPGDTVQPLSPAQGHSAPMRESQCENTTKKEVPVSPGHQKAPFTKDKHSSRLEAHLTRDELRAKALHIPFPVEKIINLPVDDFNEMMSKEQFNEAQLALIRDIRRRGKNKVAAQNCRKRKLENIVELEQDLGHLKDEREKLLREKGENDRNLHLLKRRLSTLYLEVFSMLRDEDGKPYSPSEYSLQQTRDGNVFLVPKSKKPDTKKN
Sequence of Kelch-like ECH-associated protein 1/Nuclear factor erythroid 2-related factor 2 (Mus musculus) (Q9Z2X8 whole entry, looked up): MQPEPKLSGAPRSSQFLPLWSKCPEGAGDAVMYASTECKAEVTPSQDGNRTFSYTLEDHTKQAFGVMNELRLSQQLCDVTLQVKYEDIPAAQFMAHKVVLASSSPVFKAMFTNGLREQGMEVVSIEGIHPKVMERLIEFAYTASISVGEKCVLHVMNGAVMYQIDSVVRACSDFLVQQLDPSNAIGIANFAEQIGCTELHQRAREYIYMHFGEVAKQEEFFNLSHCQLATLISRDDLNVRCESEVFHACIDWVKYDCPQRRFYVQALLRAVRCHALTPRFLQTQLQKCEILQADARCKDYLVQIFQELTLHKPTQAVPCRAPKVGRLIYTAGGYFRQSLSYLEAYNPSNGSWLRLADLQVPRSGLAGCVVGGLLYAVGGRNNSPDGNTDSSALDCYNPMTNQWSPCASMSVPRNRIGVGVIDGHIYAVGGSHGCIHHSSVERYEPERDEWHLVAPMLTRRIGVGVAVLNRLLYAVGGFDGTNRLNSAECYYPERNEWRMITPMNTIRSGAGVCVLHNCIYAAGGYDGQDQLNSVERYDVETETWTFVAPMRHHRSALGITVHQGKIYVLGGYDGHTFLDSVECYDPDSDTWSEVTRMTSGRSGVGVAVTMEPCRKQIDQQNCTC

C#CC1(C#C)C=CC(=O)C(C#N)=C1
IC50 ([1]; raw264.7): 210 nM | CD [2]: 180 nM

C#CC12C=C(C#N)C(=O)C=C1c1ccccc1C2 (stereo not drawn)
IC50 ([1]; raw264.7): 380 nM | CD [2]: 41 nM

CC1(C)CC[C@]2(C(=O)O)CC[C@]3(C)[C@H](C(=O)C=C4[C@@]5(C)C=C(C#N)C(=O)C(C)(C)[C@@H]5CC[C@]43C)[C@@H]2C1 [BARDOXOLONE]
IC50 ([1]; raw264.7): 23 nM | CD [2]: 2.3 nM

C#CC12C=C(C#N)C(=O)C=C1CCC2 (stereo not drawn)
IC50 ([1]; raw264.7): 160 nM | CD [2]: 56 nM

C#CC1(C)C=CC(=O)C(C#N)=C1 (stereo not drawn)
IC50 ([1]; raw264.7): 18 nM | CD [2]: 21 nM

C#CC1(C=C)C=CC(=O)C(C#N)=C1 (stereo not drawn)
IC50 ([1]; raw264.7): 16 nM | CD [2]: 20 nM

C#CC12C=C(C#N)C(=O)C=C1C(C)(C)CC2 (stereo not drawn)
IC50 ([1]; raw264.7): 200 nM | CD [2]: 100 nM

C#CC1(C)C=C(C#N)C(=O)c2ccccc21 (stereo not drawn)
CD [2]: 220 nM

C#CC12C=C(C#N)C(=O)C=C1c1c(Br)cccc1CC2 (stereo not drawn)
IC50 ([1]; raw264.7): 650 nM | CD [2]: 1300 nM

C#CC12C=C(C#N)C(=O)C=C1c1c(Cl)cccc1C2 (stereo not drawn)
IC50 ([1]; raw264.7): 800 nM | CD [2]: 130 nM

C#CC1(CC)C=CC(=O)C(C#N)=C1 (stereo not drawn)
CD [2]: 42 nM

C#CC12C=C(C#N)C(=O)C=C1c1c(C)cccc1CC2 (stereo not drawn)
IC50 ([1]; raw264.7): 940 nM | CD [2]: 1800 nM

C#CC12C=C(C#N)C(=O)C=C1c1c(Cl)cccc1CC2 (stereo not drawn)
CD [2]: 900 nM

C#CC12C=C(C#N)C(=O)C=C1c1ccccc1CC2 (stereo not drawn)
CD [2]: 150 nM

C#C[C@]12C=C(C#N)C(=O)C=C1[C@@]1(C)C=C(C#N)C(=O)C(C)(C)[C@@H]1CC2 (racemic)
IC50 ([1]; raw264.7): 1 nM | CD [2]: 0.9 nM

C[S+]([O-])CCCCN=C=S (stereo not drawn) [SULFORAPHANE]
IC50 [1]: 400 nM | CD [2]: 200 nM
